From ChEMBL document CHEMBL3997798, “Novel Selective Estrogen Receptor Downregulators (SERDs) Developed against Treatment-Resistant Breast Cancer” (J Med Chem, 2017)

Columns and labels:
Plasma = assay: Drug uptake in mouse plasma at 100 mg/kg, po via gavage at 0.5 to 4 hrs post dose by LC-MS/MS analysis; format: ADME, organism-based; conditions: in vivo
Summary of the method: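 Plasma concentrations in mice were measured at 0.5 and 4 h after a 100 mg/kg oral dose given as a 0.5% CMC suspension.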

[1] = Oral bioavailability in rat; format: ADME, organism-based; conditions: in vivo

Drug uptake (Plasma)	bioavailability [1]	Structure (SMILES)
Active	–	Cc1ccc(C(=O)c2sc3cc(O)ccc3c2Oc2ccc(/C=C/C(=O)O)cc2)c(C)c1
Active	–	Cc1cc(Cl)cc(C)c1C(=O)c1sc2cc(O)ccc2c1Oc1ccc(/C=C/C(=O)O)cc1
–	> 60%	Oc1ccc2c(c1)CC[C@H](c1ccccc1)[C@@H]2c1ccc(OCCN2CCCC2)cc1 [LASOFOXIFENE]
Active	–	Cc1cc(F)cc(C)c1C(=O)c1sc2cc(O)ccc2c1Oc1ccc(/C=C/C(=O)O)cc1 [RINTODESTRANT]
